Results published in ChEMBL document CHEMBL2010758, “Antidotes to anthrax lethal factor intoxication. Part 3: Evaluation of core structures and further modifications to the C2-side chain” (Bioorg Med Chem Lett, 2012).
Active and inactive are the calls of the source. The calls are words filed in the database; no cut-off is given here.

How the values were obtained:
Cytochrome P450 2D6 = Cytochrome P450 2D6 (Homo sapiens, UniProt P10635); experiment: Inhibition of CYP2D6; type: ADME
Stromelysin-1 = Stromelysin-1 (Homo sapiens, UniProt P08254); experiment: Inhibition of MMP-3 using OmniMMP as substrate
Stromelysin-1, sequence (P08254 whole entry): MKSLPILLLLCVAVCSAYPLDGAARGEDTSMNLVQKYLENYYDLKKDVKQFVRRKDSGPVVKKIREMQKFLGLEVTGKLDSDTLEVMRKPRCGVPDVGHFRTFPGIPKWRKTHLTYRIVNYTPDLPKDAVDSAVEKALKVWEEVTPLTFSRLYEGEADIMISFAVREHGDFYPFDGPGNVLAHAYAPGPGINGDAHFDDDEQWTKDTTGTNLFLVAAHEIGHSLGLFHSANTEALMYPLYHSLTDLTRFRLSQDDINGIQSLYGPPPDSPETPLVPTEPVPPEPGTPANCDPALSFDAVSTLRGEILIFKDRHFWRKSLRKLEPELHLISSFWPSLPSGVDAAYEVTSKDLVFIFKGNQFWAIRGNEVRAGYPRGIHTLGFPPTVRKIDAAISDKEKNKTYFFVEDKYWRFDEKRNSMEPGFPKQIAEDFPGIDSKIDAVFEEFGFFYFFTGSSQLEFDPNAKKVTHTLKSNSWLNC

Rattus norvegicus [1] = experiment: Inhibition of Anthrax LT-induced toxicity in Fischer 344 rat assessed as increase in survival at 2.5 mg/kg, iv administered 20 to 30 mins after LT challenge; type: functional, organism-based; design: dose 2.5 mg/kg
[2] = Lipophilicity, Log D of the compound; type: physicochemical; conditions: octanol/water
Interstitial collagenase = target: T1, Interstitial collagenase (Homo sapiens, UniProt P03956); experiment: Inhibition of MMP-1 using OmniMMP as substrate
T1 sequence (P03956 whole entry): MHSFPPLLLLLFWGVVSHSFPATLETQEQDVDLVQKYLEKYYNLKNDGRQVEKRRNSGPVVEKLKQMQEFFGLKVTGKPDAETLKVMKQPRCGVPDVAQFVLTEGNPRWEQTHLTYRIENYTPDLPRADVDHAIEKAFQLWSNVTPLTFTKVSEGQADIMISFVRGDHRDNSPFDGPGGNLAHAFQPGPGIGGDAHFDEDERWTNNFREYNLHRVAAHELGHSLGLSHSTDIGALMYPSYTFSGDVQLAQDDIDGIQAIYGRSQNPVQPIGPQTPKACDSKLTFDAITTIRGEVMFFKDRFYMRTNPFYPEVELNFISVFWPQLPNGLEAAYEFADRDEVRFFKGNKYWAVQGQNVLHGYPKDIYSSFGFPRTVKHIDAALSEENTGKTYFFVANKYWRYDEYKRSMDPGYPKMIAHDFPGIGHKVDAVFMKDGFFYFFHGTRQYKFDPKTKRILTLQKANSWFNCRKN

[3] = Stability in rat liver microsomes assessed as compound remaining at 30 mins; type: ADME, Microsome; conditions: read-out: Stability
How it was run: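 Compound incubated with rat liver microsomes for 30 min. Result given as percent of parent compound remaining at t = 30 min.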

[4] = target: Matrix metalloproteinase-9 (Homo sapiens, UniProt P14780); experiment: Inhibition of MMP-9 using OmniMMP as substrate
Matrix metalloproteinase-9, sequence (P14780 whole entry): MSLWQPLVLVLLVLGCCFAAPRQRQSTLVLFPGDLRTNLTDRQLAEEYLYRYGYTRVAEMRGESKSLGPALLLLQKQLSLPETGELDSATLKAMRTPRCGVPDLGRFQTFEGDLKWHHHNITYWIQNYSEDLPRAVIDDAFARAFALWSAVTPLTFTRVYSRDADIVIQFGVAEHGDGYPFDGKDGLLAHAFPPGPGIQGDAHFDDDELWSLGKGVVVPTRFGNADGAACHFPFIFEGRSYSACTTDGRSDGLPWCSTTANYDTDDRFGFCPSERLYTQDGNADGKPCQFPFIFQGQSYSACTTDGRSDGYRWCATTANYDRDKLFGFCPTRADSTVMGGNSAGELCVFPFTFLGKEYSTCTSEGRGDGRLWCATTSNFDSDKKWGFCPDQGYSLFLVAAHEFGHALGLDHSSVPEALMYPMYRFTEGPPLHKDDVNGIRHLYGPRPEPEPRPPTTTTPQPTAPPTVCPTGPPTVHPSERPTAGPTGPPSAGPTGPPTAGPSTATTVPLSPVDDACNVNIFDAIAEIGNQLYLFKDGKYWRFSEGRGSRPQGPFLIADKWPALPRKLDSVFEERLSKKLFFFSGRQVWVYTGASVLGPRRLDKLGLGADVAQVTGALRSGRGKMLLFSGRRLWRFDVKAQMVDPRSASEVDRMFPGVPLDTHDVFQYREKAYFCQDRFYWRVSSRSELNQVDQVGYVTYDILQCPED

[5] = target: Voltage-gated inwardly rectifying potassium channel KCNH2 (Homo sapiens, UniProt Q12809); experiment: Inhibition of human ERG by fluorescence polarization assay
Voltage-gated inwardly rectifying potassium channel KCNH2, sequence (Q12809 whole entry): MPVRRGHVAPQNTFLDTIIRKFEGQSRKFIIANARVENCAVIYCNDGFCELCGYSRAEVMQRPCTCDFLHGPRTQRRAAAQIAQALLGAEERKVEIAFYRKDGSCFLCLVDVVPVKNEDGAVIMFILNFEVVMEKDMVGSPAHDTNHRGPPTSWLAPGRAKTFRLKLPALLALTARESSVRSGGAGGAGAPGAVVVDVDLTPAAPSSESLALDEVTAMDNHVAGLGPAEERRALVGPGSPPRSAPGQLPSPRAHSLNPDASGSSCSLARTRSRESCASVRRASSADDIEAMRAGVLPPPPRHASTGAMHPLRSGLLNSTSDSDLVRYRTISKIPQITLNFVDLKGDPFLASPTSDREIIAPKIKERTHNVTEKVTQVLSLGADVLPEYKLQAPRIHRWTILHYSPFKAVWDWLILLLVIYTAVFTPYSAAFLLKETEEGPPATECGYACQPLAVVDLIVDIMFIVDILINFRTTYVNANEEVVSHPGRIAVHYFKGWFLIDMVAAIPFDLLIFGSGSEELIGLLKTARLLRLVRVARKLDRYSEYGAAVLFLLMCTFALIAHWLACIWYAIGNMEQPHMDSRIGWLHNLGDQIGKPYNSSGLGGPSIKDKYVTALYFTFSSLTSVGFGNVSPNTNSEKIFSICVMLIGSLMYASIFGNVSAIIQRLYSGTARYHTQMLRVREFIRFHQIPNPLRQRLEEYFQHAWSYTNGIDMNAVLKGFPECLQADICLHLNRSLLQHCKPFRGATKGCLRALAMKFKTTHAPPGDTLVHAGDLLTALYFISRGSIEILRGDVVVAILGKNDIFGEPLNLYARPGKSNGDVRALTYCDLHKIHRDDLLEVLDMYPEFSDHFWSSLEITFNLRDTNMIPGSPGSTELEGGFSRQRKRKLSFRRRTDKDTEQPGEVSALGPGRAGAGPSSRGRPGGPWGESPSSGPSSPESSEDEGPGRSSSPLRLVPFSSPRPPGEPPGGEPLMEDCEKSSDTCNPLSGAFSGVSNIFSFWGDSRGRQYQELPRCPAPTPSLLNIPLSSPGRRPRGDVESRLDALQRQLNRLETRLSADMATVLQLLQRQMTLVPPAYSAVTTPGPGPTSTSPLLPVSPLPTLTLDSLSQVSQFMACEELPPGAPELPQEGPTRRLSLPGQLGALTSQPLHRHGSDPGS

[6] = target: Matrix metalloproteinase-14 (Homo sapiens, UniProt P50281); experiment: Inhibition of MMP-14 using OmniMMP as substrate
[7] = Stability of the compound in presence of UGT; type: ADME
How it was run: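 UGT (glucuronidation) stability assay, incubated for 30 min. Result given as percent of compound remaining at t = 30 min.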

Rattus norvegicus [8] = experiment: Inhibition of Anthrax LT-induced toxicity in Fischer 344 rat assessed as increase in survival at 5 mg/kg, iv administered 20 to 30 mins after LT challenge; type: functional, organism-based; design: dose 5 mg/kg
RAW264.7 = experiment: Cytotoxicity against mouse RAW264.7 cells by MTT assay; type: cell-based
Plasma = experiment: Stability in plasma assessed as compound remaining at 3 hrs; type: ADME, cell-free
How it was run: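 Compound incubated in plasma. Result given as percent of compound remaining at 3 hours.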

[9] = target: Macrophage metalloelastase (Homo sapiens, UniProt P39900); experiment: Inhibition of MMP-12 using OmniMMP as substrate
Macrophage metalloelastase, sequence (P39900 whole entry, the tested form may be a part): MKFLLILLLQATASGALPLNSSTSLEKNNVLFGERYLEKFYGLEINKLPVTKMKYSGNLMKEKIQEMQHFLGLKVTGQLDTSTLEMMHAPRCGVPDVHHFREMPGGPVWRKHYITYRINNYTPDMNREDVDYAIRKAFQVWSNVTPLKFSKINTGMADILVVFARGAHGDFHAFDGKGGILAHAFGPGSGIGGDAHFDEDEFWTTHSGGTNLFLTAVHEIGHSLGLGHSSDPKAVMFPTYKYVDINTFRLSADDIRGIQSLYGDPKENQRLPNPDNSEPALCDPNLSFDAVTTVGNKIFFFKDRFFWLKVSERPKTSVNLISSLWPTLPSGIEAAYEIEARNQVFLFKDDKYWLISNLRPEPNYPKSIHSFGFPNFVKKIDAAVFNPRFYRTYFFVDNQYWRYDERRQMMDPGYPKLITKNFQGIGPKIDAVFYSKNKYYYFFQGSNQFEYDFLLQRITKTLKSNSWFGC

Lethal factor = target: T2, Lethal factor (Bacillus anthracis, UniProt P15917); experiment: Inhibition of N-terminal 6-histine tagged Bacillus anthracis LF 263-C terminal catalytic domain using MCA-KKVYPYPME-Dap(Dnp)-NH2 as substrate after 4 hrs by FRET analysis
T2 sequence (P15917 whole entry): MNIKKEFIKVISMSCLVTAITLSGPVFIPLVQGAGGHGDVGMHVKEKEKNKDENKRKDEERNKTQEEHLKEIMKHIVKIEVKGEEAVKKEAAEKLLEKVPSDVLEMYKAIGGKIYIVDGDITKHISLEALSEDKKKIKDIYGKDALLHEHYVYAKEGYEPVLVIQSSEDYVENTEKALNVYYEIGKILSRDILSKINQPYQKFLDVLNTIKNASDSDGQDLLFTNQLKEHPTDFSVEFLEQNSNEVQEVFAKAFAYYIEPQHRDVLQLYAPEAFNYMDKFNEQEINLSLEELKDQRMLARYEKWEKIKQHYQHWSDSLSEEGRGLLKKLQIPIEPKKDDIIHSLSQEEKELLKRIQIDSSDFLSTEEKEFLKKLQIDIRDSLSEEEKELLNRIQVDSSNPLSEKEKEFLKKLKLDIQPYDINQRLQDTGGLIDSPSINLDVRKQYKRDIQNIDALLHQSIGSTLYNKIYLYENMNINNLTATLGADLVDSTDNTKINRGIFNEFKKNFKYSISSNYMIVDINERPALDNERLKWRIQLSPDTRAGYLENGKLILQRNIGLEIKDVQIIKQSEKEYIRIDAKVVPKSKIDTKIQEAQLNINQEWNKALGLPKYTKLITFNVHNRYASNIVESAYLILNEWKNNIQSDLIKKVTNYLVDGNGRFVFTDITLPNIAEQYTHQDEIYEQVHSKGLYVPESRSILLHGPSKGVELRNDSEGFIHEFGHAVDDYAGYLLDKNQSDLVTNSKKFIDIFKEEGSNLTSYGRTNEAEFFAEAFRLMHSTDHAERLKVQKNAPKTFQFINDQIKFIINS

Rattus norvegicus [10] = experiment: Inhibition of Anthrax LT-induced toxicity in Fischer 344 rat assessed as increase in survival at 1.25 mg/kg, iv administered 20 to 30 mins after LT challenge; type: functional, organism-based; design: dose 1.25 mg/kg
[11] = Plasma concentration in NZW rabbit at 10 mg/kg, sc at 12 hrs; type: ADME, organism-based, Oryctolagus cuniculus; design: dose 10 mg/kg, route subcutaneous
How it was run: (§1)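 Single subcutaneous dose of 10 mg/kg given to NZW rabbits in DMSO:PEG400:pH 6 citrate buffer (2:10:88). Plasma drug levels were followed over time, including a 12 h sample. Tmax, Cmax, terminal (β) half-life and AUC to infinity were derived from the plasma concentration–time profile.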

Oryctolagus cuniculus [12] = experiment: Tmax in NZW rabbit at 10 mg/kg, sc; type: ADME, organism-based; design: dose 10 mg/kg, route subcutaneous; conditions: in vivo; how it was run: as §1
Oryctolagus cuniculus [13] = experiment: Terminal half life in NZW rabbit at 10 mg/kg, sc; type: ADME, organism-based; design: dose 10 mg/kg, route subcutaneous; conditions: in vivo; how it was run: as §1
Oryctolagus cuniculus [14] = experiment: Cmax in NZW rabbit at 10 mg/kg, sc; type: ADME, organism-based; design: dose 10 mg/kg, route subcutaneous; conditions: in vivo; how it was run: as §1
Oryctolagus cuniculus [15] = experiment: AUC (infinity) in NZW rabbit at 10 mg/kg, sc; type: ADME, organism-based, Plasma; design: time infinity, dose 10 mg/kg, route subcutaneous; conditions: in vivo; how it was run: as §1

Cytochrome P450 2D6, sequence (P10635 whole entry): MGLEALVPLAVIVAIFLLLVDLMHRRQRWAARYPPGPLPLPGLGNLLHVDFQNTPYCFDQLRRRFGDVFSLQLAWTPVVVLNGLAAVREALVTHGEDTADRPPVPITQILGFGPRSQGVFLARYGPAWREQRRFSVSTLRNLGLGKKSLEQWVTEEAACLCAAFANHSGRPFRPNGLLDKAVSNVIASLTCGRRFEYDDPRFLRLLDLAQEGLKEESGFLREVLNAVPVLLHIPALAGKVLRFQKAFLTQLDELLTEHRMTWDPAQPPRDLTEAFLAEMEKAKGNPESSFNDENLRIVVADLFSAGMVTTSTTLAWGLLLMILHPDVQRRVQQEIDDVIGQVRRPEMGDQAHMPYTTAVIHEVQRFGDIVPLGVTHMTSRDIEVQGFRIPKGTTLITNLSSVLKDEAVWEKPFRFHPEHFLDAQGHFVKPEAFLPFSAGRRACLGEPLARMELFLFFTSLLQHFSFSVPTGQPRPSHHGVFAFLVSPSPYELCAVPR

| Structure (SMILES) | IC50 (Cytochrome P450 2D6) [µM] | Ki (Stromelysin-1) [µM] | inhibition (Rattus norvegicus [1]) | logD [2] | Ki (Interstitial collagenase) [µM] | remaining at 0.5 h [3] [%] | Ki [4] [µM] | Ki [6] [µM] | Stability [7] [%] | Survival increase (active/not active) (Rattus norvegicus [8]) | CC50 (RAW264.7) [µM] | Stability (Plasma) [%] | Ki [9] [µM] | Ki (Lethal factor) [nM] | other results |
| --- | --- | --- | --- | --- | --- | --- | --- | --- | --- | --- | --- | --- | --- | --- | --- |
| Cc1cc(N[C@H](CCCCNCc2ccc(F)cc2)C(=O)NO)cc(C)c1F | 1.35 | > 50 | Active | 2.3 | > 50 | 60 | > 50 | > 50 | 38 | Active | 61 | 90 | > 50 | – | IC50 [5]: 1.23 µM |
| CO[C@H](C[C@H](CCCCNCc1ccc(F)cc1)C(=O)NO)c1ccc(F)cc1 | – | > 50 | – | 2.4 | 33 | 91 | 21 | > 50 | 99 | Active | 55 | – | 2.3 | – | – |
| Cc1cc(O[C@H](CCCCNCc2ccc(F)cc2)C(=O)NO)cc(C)c1F | 0.23 | > 50 | – | 3.1 | > 50 | 3 | > 50 | > 50 | 76 | inactive | 26 | 61 | > 50 | – | IC50 [5]: 0.79 µM |
| Cc1cc(C[C@H](CCCCNCc2ccc(F)cc2)C(=O)NO)cc(C)c1F | 0.02 | > 50 | Active | 2.2 | > 50 | 18 | > 50 | > 50 | 79 | Active | 16 | 100 | > 50 | – | IC50 [5]: 4.65 µM |
| Cc1cc(C[C@H](CCCCN[C@H](C)c2ccc(F)cc2)C(=O)NO)cc(C)c1F | – | – | – | – | – | – | – | – | – | – | – | – | – | 0.3 | – |
| Cc1cc(C[C@H](CCCCN[C@@H](C)c2ccc(F)cc2)C(=O)NO)cc(C)c1F | – | – | – | – | – | – | – | – | – | – | – | – | – | 0.49 | – |
| CC[C@@H](NCCCC[C@@H](Cc1cc(C)c(F)c(C)c1)C(=O)NO)c1ccc(F)cc1 | – | – | – | – | – | – | – | – | – | – | – | – | – | 0.04 | – |
| CC[C@H](NCCCC[C@@H](Cc1cc(C)c(F)c(C)c1)C(=O)NO)c1ccc(F)cc1 | – | – | – | – | – | – | – | – | – | – | – | – | – | 0.11 | – |
| Cc1cc(C[C@H](CCCCN[C@H](CC(C)C)c2ccc(F)cc2)C(=O)NO)cc(C)c1F | – | – | – | – | – | – | – | – | – | – | – | – | – | 0.23 | – |
| Cc1cc(C[C@H](CCCCN[C@@H](CC(C)C)c2ccc(F)cc2)C(=O)NO)cc(C)c1F | – | – | – | – | – | – | – | – | – | – | – | – | – | 1.3 | – |
| Cc1cc(C[C@H](CCCCN[C@H](Cc2ccccc2)c2ccc(F)cc2)C(=O)NO)cc(C)c1F | – | – | – | – | – | – | – | – | – | – | – | – | – | 0.6 | – |
| Cc1cc(C[C@H](CCCCN[C@@H](Cc2ccccc2)c2ccc(F)cc2)C(=O)NO)cc(C)c1F | – | – | – | – | – | – | – | – | – | – | – | – | – | 2 | – |
| CCC(NCCCC[C@@H](Cc1cc(C)c(F)c(C)c1)C(=O)NO)c1ccc(F)cc1 (mixture of isomers) | 0.08 | > 50 | Active | 2.9 | > 50 | 55 | > 50 | > 50 | 100 | Active | 15 | 95 | > 50 | 0.31 | inhibition (Rattus norvegicus [10]): Active |
| CCC(NCCCC[C@@H](Nc1cc(C)c(F)c(C)c1)C(=O)NO)c1ccc(F)cc1 (mixture of isomers) | 0.24 | > 50 | Active | 3.3 | > 50 | 75 | > 50 | > 50 | 74 | Active | 32 | 84 | > 50 | 0.17 | inhibition (Rattus norvegicus [10]): inactive; IC50 [5]: 0.95 µM |
| CCC(NCCCC[C@@H](Oc1cc(C)c(F)c(C)c1)C(=O)NO)c1ccc(F)cc1 (mixture of isomers) | – | > 50 | – | 3.3 | > 50 | 7 | > 50 | > 50 | 75 | Active | 21 | 38 | > 50 | 1 | – |
| CCC(NCCCC[C@@H](C[C@@H](OC)c1ccc(F)cc1)C(=O)NO)c1ccc(F)cc1 (mixture of isomers) | 0.16 | 31 | Active | 2.9 | 47 | 75 | 11 | > 50 | 100 | Active | 35 | 94 | 12 | 0.27 | concentration at 12 h [11]: 0.079 µM; Tmax (Oryctolagus cuniculus [12]): 0.3 h; beta t1/2 (Oryctolagus cuniculus [13]): 5.3 h; Cmax (Oryctolagus cuniculus [14]): 1.3 µM; AUC (Oryctolagus cuniculus [15]): 2.6376 µg·h/mL |
